Bioassay records: PubChem, The Scripps Research Institute Molecular Screening Center
CHRM4 PAM = CHRM4 positive allosteric modulation; P08173; CHO-K1 hM4/Gqi5, Fluo-8 calcium fluorescence, ACh EC20; 0% = ACh EC20, 100% = maximal ACh; activation, % at 3 µM; 360,000 compounds, 0.4% hits; AID 624126;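 active = activation above its plate's cutoff, the mean activation of sample wells plus 3 SD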
Target sequence (P08173 whole entry, looked up): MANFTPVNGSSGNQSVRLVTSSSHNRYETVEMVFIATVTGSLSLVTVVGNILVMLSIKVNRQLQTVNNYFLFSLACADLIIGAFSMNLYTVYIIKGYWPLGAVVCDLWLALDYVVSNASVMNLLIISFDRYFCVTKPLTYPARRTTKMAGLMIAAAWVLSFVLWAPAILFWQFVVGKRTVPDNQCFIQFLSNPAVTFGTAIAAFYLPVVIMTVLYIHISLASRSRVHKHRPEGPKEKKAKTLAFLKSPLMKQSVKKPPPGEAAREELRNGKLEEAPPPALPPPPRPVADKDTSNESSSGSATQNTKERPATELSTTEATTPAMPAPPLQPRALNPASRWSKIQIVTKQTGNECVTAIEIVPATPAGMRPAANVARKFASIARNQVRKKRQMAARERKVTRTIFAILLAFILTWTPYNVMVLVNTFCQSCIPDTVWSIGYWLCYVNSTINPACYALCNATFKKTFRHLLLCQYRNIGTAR
CHRM5 antagonist = blocks acetylcholine activation of human M5 receptor; P08912; CHO-hM5 cells, Fluo-8 calcium fluorescence, ACh EC80; inhibition, % at 3 µM; 360,000 compounds, 0.59% hits;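 active = inhibition above a per-plate cutoff, the mean of that plate's test compounds plus 3 SD, cut at about 27% in these data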;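 note: 0% = acetylcholine EC80 with DMSO and 100% = DMSO without agonist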
CHRM4 agonist = CHRM4 agonism in calcium assay; P08173; CHO-K1 hM4/Gqi5, Fluo-8 calcium fluorescence; vehicle 0%, full acetylcholine response 100%; activation, % at 3 µM; 360,000 compounds, 0.14% hits;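 active = activation above the run mean over all test wells plus 3 SD, cut at about 32% in these data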;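 note: peak over basal fluorescence ratio per well then scaled between controls; 0% = DMSO wells and 100% = acetylcholine at EC100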
CHRM5 agonist = agonists of human muscarinic M5 receptor (CHRM5); CHO-K1 hM5 cells, Fluo-8 calcium fluorescence; 0% DMSO wells, 100% maximal acetylcholine response; P08912; 360,000 compounds, 0.19% hits; activation, % at 3 µM;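 active = activation above the run's mean over test compounds plus 3 SD, cut at about 23% in these data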;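 note: signal is peak over basal fluorescence ratio across the kinetic read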
M5 PAM = CHRM5 positive allosteric modulation; CHO-K1 hM5, Fluo-8 calcium, ACh EC20 PAM; 0% = ACh EC20, 100% = ACh EC100; activation, % at 3 µM; 360,000 compounds, 0.3% hits; AID 624038;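 active = activation above the run cutoff, the mean activation of all test compounds plus 3 SD, cut at about 18% in these data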
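System: CHO-K1 hM5 cells. Reagent: acetylcholine, EC20 level. Compound dosing: single dose, 3 µM nominal final test concentration. Timing: Post-acetylcholine fluorescence recording 140 s. Detection: Fluo-8 calcium fluorescence. Read-out: % activation, ACh-normalized. Benchmarks: ACh EC20 and EC100 wells. Repeats: singlicate, one well per test compound.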
M4 antag = antagonists of human muscarinic M4 receptor (CHRM4). CHO-hM4 cells, ACh EC80, Fluo-8 calcium fluorescence. inhibition, % at 3 µM. 360,000 compounds, 0.73% hits. AID 624125;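 active = inhibition above its plate's cutoff, the mean inhibition of sample wells plus 3 SD, cut at about 27% in these data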;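 note: 0% = acetylcholine EC80 with DMSO and 100% = DMSO without agonist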
* hit, by the source's call. In the library only some 1.9% were active in any assay of this set; here they are far more common.

Screening Cc1ccc(C(=O)COC(=O)Cc2ccccc2)cc1 returned CHRM4 PAM 17, CHRM5 antagonist -1, CHRM4 agonist -1, CHRM5 agonist -3, M5 PAM 6 and M4 antag 2.
Screening CCOc1ccc2c(c1)c(C(C)=O)c(C)n2Cc1ccco1 returned CHRM4 PAM -3, CHRM5 antagonist 8, CHRM4 agonist 3, CHRM5 agonist -2, M5 PAM -6 and M4 antag 0.
`Fc1ccccc1CNCCc1ccc2c(c1)OCO2` gave CHRM4 PAM -2, CHRM5 antagonist 10, CHRM4 agonist 0, CHRM5 agonist -12, M5 PAM -4 and M4 antag -2.
Screening O=C(COC(=O)Cc1ccccc1)NC(=O)NC1CCCCC1 returned CHRM4 PAM 6, CHRM5 antagonist 5, CHRM4 agonist 1, CHRM5 agonist 2, M5 PAM -2 and M4 antag -1.
For CC=C(C)C1(CCC)C(=O)NC(=S)NC1=O the results were CHRM4 PAM 4, CHRM5 antagonist 4, CHRM4 agonist 1, CHRM5 agonist 3, M5 PAM -8 and M4 antag -13.
`CSc1ncc(Br)c(N2CC2)n1` gave CHRM4 PAM -9, CHRM5 antagonist 9, CHRM4 agonist 2, CHRM5 agonist -10, M5 PAM 4 and M4 antag 15.
For CCCc1nc2ccc(Br)cc2c(=O)n1-c1ccc([N+](=O)[O-])c(C(F)(F)F)c1 the results were CHRM4 PAM -12, CHRM5 antagonist 27*, CHRM4 agonist 7, CHRM5 agonist 2, M5 PAM -14 and M4 antag 17.
Screening CC1CCCN(c2ccc(C(=O)N3CCC4(CC3)OCCO4)cc2[N+](=O)[O-])C1 (stereo unspecified) returned CHRM4 PAM -2, CHRM5 antagonist -4, CHRM4 agonist 2, CHRM5 agonist -2, M5 PAM 6 and M4 antag -7.
CCCCn1nnnc1C(C1CC1)N1CCC2(CC1)C(=O)NCN2c1ccccc1 (stereo unspecified) was read as CHRM4 PAM -7, CHRM5 antagonist 5, CHRM4 agonist 6, CHRM5 agonist 0, M5 PAM -4 and M4 antag -6.
Screening CCC1(C)OC(c2ccccc2)=C/C(=C/C=C2C(=O)NC(=O)NC2=O)O1 (stereo unspecified) returned CHRM4 PAM -10, CHRM5 antagonist 5, CHRM4 agonist 16, CHRM5 agonist 61*, M5 PAM -19 and M4 antag 10.
CCOC(=O)C1CCCN(c2ccc([N+](=O)[O-])c3nonc23)C1 (stereo unspecified) was read as CHRM4 PAM -31, CHRM5 antagonist 52*, CHRM4 agonist 314*, CHRM5 agonist 185*, M5 PAM -37 and M4 antag 53*.
CC[n+]1c(/C=C/C=C/c2ccc(N(C)C)cc2)sc2ccccc21 was read as CHRM4 PAM -14, CHRM5 antagonist 51*, CHRM4 agonist 23, CHRM5 agonist -2, M5 PAM -30 and M4 antag 55*.
O=C(Oc1ccc([N+](=O)[O-])cc1)N1CCC(N2CCCCC2)CC1 was read as CHRM4 PAM -17, CHRM5 antagonist 4, CHRM4 agonist 0, CHRM5 agonist -8, M5 PAM -4 and M4 antag 56*.
Screening COc1cc2c(cc1OC)C1C(=O)c3ccc4c(c3OC1CO2)CC(C(C)C)O4 (stereo unspecified) returned CHRM4 PAM -6, CHRM5 antagonist 3, CHRM4 agonist 10, CHRM5 agonist -3, M5 PAM -11 and M4 antag -3.
For O=C(c1cc(F)ccc1F)C1CCCN(CCCc2ccccc2)C1 (stereo unspecified) the results were CHRM4 PAM -17, CHRM5 antagonist 12, CHRM4 agonist 0, CHRM5 agonist -9, M5 PAM -17 and M4 antag 32*.
`COc1ccc(CCNC(=O)c2c(N)n(CCN3CCOCC3)c3nc4ccccc4nc23)cc1OC` gave CHRM4 PAM -21, CHRM5 antagonist 34*, CHRM4 agonist 17, CHRM5 agonist 0, M5 PAM -15 and M4 antag 18.
Screening CCc1nc2ccc(Br)cc2c(=O)n1-c1ccccc1C(F)(F)F returned CHRM4 PAM -2, CHRM5 antagonist -1, CHRM4 agonist 1, CHRM5 agonist -7, M5 PAM -3 and M4 antag 5.
`COC(=O)C1=C(c2ccc(-c3ccccc3)c(F)c2)C[C@@H]2CC[C@H]1N2C(=O)NCc1cccc2ccccc12` gave CHRM4 PAM 4, CHRM5 antagonist 8, CHRM4 agonist 1, CHRM5 agonist 2, M5 PAM 1 and M4 antag -10.
For CC(=O)Nc1ccc(OC(=O)N2CCCCC2)cc1 the results were CHRM4 PAM 8, CHRM5 antagonist -4, CHRM4 agonist 0, CHRM5 agonist -2, M5 PAM 1 and M4 antag -1.
`O=C(CCCN1CCC2(CC1)C(=O)NCN2c1ccccc1)c1ccc(F)cc1` gave CHRM4 PAM -20, CHRM5 antagonist 96*, CHRM4 agonist 135*, CHRM5 agonist 81*, M5 PAM -21 and M4 antag 99*.
For CCc1nn(CC(=O)N2CCC3(CC2)OCCO3)c(=O)c2cccn12 the results were CHRM4 PAM 2, CHRM5 antagonist -3, CHRM4 agonist 1, CHRM5 agonist -2, M5 PAM 6 and M4 antag 1.
`COC(=O)C1=C(c2ccc(F)cc2OCc2ccccc2)C[C@@H]2CC[C@H]1N2C(=O)NCCN1CCOCC1` gave CHRM4 PAM 7, CHRM5 antagonist 1, CHRM4 agonist 1, CHRM5 agonist -3, M5 PAM 6 and M4 antag -8.
Screening C[N+](C)(N)CCOC(=O)C(O)(c1ccccc1)C1CCCCC1 (stereo unspecified) returned CHRM4 PAM -15, CHRM5 antagonist 99*, CHRM4 agonist 1, CHRM5 agonist -20, M5 PAM -30 and M4 antag 99*.
`CC[N+](CC)(CC)CCCOC(=O)C(O)(c1ccccc1)C1CCCCC1` (stereo unspecified) gave CHRM4 PAM -22, CHRM5 antagonist 99*, CHRM4 agonist 0, CHRM5 agonist -7, M5 PAM -22 and M4 antag 99*.
`COC(=O)C1=C(c2ccc(S(C)(=O)=O)cc2)C[C@@H]2CC[C@H]1N2C(=O)NC(C)C` gave CHRM4 PAM 6, CHRM5 antagonist 16, CHRM4 agonist 0, CHRM5 agonist -1, M5 PAM -7 and M4 antag 7.
